Sampled rows, rich in hits. Any-hit rate of the full collection: about 1.6%.
KLK7 zymogen act = proKLK7 (human) activation, primary screen. P49862. purified proKLK7, EDANS-DABCYL substrate fluorescence; 100% is mature enzyme control, 0% vehicle. activation, % at 7 µM. 370,000 compounds, 0.9% hits. AID 652039;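 active = activation above the mean of all tested compounds plus 3 SD, computed per campaign excluding outliers beyond control limits, cut at about 13% in these data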
Target sequence (P49862 whole entry, looked up): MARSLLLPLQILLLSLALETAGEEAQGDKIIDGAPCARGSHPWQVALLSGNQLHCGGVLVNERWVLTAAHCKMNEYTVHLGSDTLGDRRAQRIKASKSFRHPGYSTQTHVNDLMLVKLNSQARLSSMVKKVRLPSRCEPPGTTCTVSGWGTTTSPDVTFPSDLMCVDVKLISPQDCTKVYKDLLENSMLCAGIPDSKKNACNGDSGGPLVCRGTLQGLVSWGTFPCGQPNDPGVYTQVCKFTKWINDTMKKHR
proCasp3 act = activators of human procaspase-3; P42574; recombinant procaspase-3 D3A, Ac-DEVD-pNA absorbance 405 nm; activation, % at 8.5 µM; 330,000 compounds, 0.11% hits;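 active = activation above the mean of all tested compounds plus 3 SD, cut at about 21% in these data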
Target sequence (P42574 whole entry D9A/D28A/D175A): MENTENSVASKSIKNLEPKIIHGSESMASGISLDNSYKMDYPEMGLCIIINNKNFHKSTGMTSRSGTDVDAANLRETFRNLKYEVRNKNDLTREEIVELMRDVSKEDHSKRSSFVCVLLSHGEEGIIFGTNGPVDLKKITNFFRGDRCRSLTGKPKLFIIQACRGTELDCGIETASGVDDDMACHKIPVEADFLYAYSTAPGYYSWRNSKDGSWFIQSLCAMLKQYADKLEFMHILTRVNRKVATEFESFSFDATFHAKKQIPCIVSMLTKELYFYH
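Assay system: Autoprocessing-dead procaspase-3 D3A mutant enzyme; also added: Ac-DEVD-pNA; doses: one concentration, 8.5 µM nominal, 0.8% DMSO; times: 1 h compound preincubation, 2 h substrate hydrolysis at 25 °C; technique: 405 nm absorbance of p-nitroaniline, reads at 0 and 120 min; measure: % activation between DMSO and enzyme-spiked controls; repeats: single replicate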
Neddyl block = cullin neddylation inhibition; calls only at 25 µM; TR-FRET cullin neddylation, biochemical; 360,000 compounds, 0.58% hits; P61081+Q13564; in the data active = inhibition above about 36%
procasp7 counter = counter-screen for procaspase-3 activators: activators of human procaspase-7; P55210; recombinant procaspase-7, Ac-DEVD-pNA absorbance 405 nm; D23A/D198A/D206A triple mutant, cannot self-cleave; scale: DMSO 0, 5 µM enzyme 100; activation, % at 8.5 µM; AID 463210; 330,000 compounds, 0.093% hits;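 active = percent activation above the screen-wide mean plus 3 SD, cut at about 25% in these data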
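Material: Procaspase-7 triple mutant (PC-7 D3A) | Quantity: 2 µM procaspase-7 mutant as dispensed | Reagent: DEVD-pNA substrate | Times: 1 h preincubation, 2 h reaction | Technique: 405 nm absorbance of p-nitroaniline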
KLK7 act conf = proKLK7 activation, confirmation | shares compounds with KLK7 zymogen act | purified proKLK7, EDANS-DABCYL substrate fluorescence; scaled: vehicle 0, mature enzyme 100 | activation, % at 7 µM | 3,200 compounds, 68% hits | AID 686949;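 active = activation, as change over the incubation, above the mean of all tested compounds plus 3 SD, cut at about 13% in these data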
EDANS interfere = fluorescence interference counter-screen for KLK7 activators; shares compounds with KLK7 zymogen act; EDANS-DABCYL substrate fluorescence interference, no enzyme, 4 h; solvent 0%, active enzyme control 100%; activation, % at 7 µM; 3,200 compounds, 80% hits; AID 686952;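 active = activation above the all-compound mean plus 3 SD, ignoring values outside control-based bounds, cut at about 4.8% in these data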;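 note: value is the 4 h activation minus the activation read at time zero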
A number is an active result.

CC1CCN(C(=O)COC(=O)c2ccccc2NCCO)CC1 was read as KLK7 zymogen act 21, KLK7 act conf 26 and EDANS interfere 22.
O=C(COC(=O)c1ccccc1NCCO)Nc1cccc(S(=O)(=O)NC2=NCCCCC2)c1 was read as KLK7 zymogen act 17, proCasp3 act inactive, procasp7 counter inactive, KLK7 act conf inactive and EDANS interfere inactive.
For CCCn1c(N)cc(=O)n(CCC)c1=O the results were KLK7 zymogen act inactive, proCasp3 act inactive, Neddyl block inactive and procasp7 counter inactive.
For O=C(Nc1ccc2c3c(cccc13)CC2)c1ccccc1 the results were KLK7 zymogen act inactive and Neddyl block inactive.
CCOc1ccc(C(=O)Nc2ccc3nc(N4CCN(CC)CC4)cc(C)c3c2)cc1 was read as KLK7 zymogen act 38, proCasp3 act inactive, Neddyl block inactive, procasp7 counter inactive, KLK7 act conf 217 and EDANS interfere 192.
`COc1cccc(C2C(C#N)=C(C)NC3=C2C(=O)CC(C)(C)C3)c1` (stereo not given) gave KLK7 zymogen act 25, proCasp3 act inactive, procasp7 counter inactive, KLK7 act conf 18 and EDANS interfere 34.
`COCCN(C(=O)COC(=O)c1ccccc1NCc1ccco1)c1c(N)n(Cc2ccccc2)c(=O)[nH]c1=O` gave KLK7 zymogen act inactive, proCasp3 act inactive and procasp7 counter inactive.
For Cc1ccc(-c2cc(C(=O)N3CC(C)OC(C)C3)c3ccccc3n2)o1 (stereo not given) the results were KLK7 zymogen act 46.2, proCasp3 act inactive, procasp7 counter inactive, KLK7 act conf 64.8 and EDANS interfere 66.4.
For CCOc1ccc2nc(NCCNC(=O)CC)c(C#N)cc2c1 the results were KLK7 zymogen act 29, proCasp3 act inactive, procasp7 counter inactive, KLK7 act conf 40 and EDANS interfere 44.
Screening Cc1oc2c(CN3CCOCC3)c(O)ccc2c(=O)c1-c1ccc(Cl)cc1 returned KLK7 zymogen act 49.3, proCasp3 act inactive, procasp7 counter inactive, KLK7 act conf inactive and EDANS interfere 6.1.
`Nc1ccc2c(C(F)(F)F)cc(=O)oc2c1` gave KLK7 zymogen act 36.1, proCasp3 act inactive, Neddyl block inactive, procasp7 counter inactive, KLK7 act conf 87.9 and EDANS interfere 85.7.
For CCOC(=O)N1CCN(S(=O)(=O)c2ccc(C(=O)Nc3sc4c(c3C#N)CCC4)cc2)CC1 the results were KLK7 zymogen act inactive, proCasp3 act inactive, Neddyl block inactive and procasp7 counter inactive.
Screening CCc1c(-c2ccccc2)nc2nc(C)c(C)nn12 returned KLK7 zymogen act 15.0, proCasp3 act inactive, Neddyl block inactive, procasp7 counter inactive, KLK7 act conf inactive and EDANS interfere inactive.
Cc1ccc(S(=O)(=O)NC(C(=O)Oc2ccc3c(C)c(Cl)c(=O)oc3c2)c2ccccc2)cc1 (stereo not given) was read as KLK7 zymogen act 55, proCasp3 act inactive, procasp7 counter inactive, KLK7 act conf 69 and EDANS interfere 78.
For COCCNC(=O)c1cc2c(=O)n3cccc(C)c3nc2n1C the results were KLK7 zymogen act inactive, proCasp3 act inactive and procasp7 counter inactive.
Screening CCOC(=O)CSc1nc2nc(Cl)c(Cl)nc2[nH]1 returned KLK7 zymogen act 36, KLK7 act conf 30 and EDANS interfere 31.
`COc1cccc(/C=C2\CC3(OC(=O)C4CCCC4)CCCN2C3)c1` (stereo not given) gave KLK7 zymogen act inactive.
Screening C=CS(=O)(=O)c1c2cc(OC)ccc2nc2ccc(OC)cc12 returned KLK7 zymogen act 21.7, KLK7 act conf inactive and EDANS interfere inactive.
Screening O=C1NC[C@H](CC2CCCCC2)N(CCC23CC4CC(CC(C4)C2)C3)C1=O returned KLK7 zymogen act inactive and Neddyl block inactive.
`CCNC(=O)COC(=O)c1cc(-c2ccco2)nc2ccccc12` gave KLK7 zymogen act 120.7, proCasp3 act inactive, Neddyl block inactive, procasp7 counter inactive, KLK7 act conf 16.5 and EDANS interfere 18.5.
Screening CCOC(=O)Cc1c(C)nc2c(-c3ccccc3)c[nH]n2c1=O returned KLK7 zymogen act inactive, proCasp3 act inactive and procasp7 counter inactive.
COc1cc(C(=O)NCC(=O)N2CCN(S(=O)(=O)c3ccccc3C(F)(F)F)CC2)cc(OC)c1OC was read as KLK7 zymogen act inactive, proCasp3 act inactive, Neddyl block inactive and procasp7 counter inactive.
For COc1ccc(CNC(=O)C[C@H]2C[C@H](C(=O)N(C(C)C)C(C)C)[C@@]3(C)c4[nH]c5cc(-c6ccco6)ccc5c4CCN3C2=O)cc1OC the results were KLK7 zymogen act 12.9, proCasp3 act inactive, procasp7 counter inactive, KLK7 act conf inactive and EDANS interfere 10.0.
Cc1cccc(N=c2oc3cc(O)ccc3cc2C(N)=O)c1 was read as KLK7 zymogen act 53, proCasp3 act inactive, Neddyl block active, procasp7 counter inactive, KLK7 act conf 27 and EDANS interfere 27.
Screening CCOC(=O)c1c(-c2ccccc2)oc2ccc(OCC(=O)NNC(=O)CCCC(=O)O)cc12 returned KLK7 zymogen act 13, KLK7 act conf inactive and EDANS interfere inactive.
For CC(=O)OC[C@H]1O[C@@H](Oc2cc3ccc(=O)oc3cc2OC(C)=O)[C@H](OC(C)=O)[C@@H](OC(C)=O)[C@@H]1OC(C)=O the results were KLK7 zymogen act 80, KLK7 act conf 79 and EDANS interfere 78.
For O=C1[C@@H](CCc2ccccc2)[C@@H]2c3ccccc3C=NN2[C@@H]2c3ccccc3C=NN12 the results were KLK7 zymogen act inactive.
O=[N+]([O-])c1ccc(COc2cccc(CO)c2)cc1 was read as KLK7 zymogen act inactive.
COc1ccc(C)cc1S(=O)(=O)Nc1cccc(-c2cn3cccnc3n2)c1 was read as KLK7 zymogen act 18, proCasp3 act inactive, procasp7 counter inactive, KLK7 act conf inactive and EDANS interfere inactive.
O=C(OCC(=O)N1CCOCC1)c1cc(-c2ccccc2)nc2ccccc12 was read as KLK7 zymogen act inactive, proCasp3 act inactive, Neddyl block inactive and procasp7 counter inactive.
CSc1ccc(S(=O)(=O)Nc2ccc3c(c2)OCCO3)cc1 was read as KLK7 zymogen act inactive, proCasp3 act inactive, Neddyl block inactive and procasp7 counter inactive.
`O=C(Nc1ccc2nsnc2c1)NC1CCCCC1` gave KLK7 zymogen act 21, proCasp3 act inactive, procasp7 counter inactive, KLK7 act conf 28 and EDANS interfere 29.
`CCOC(=O)C1=NN(c2ccc(OC)cc2)C2C(=O)N(c3ccccc3OC)C(=O)C12` (stereo not given) gave KLK7 zymogen act inactive, proCasp3 act inactive, Neddyl block inactive and procasp7 counter inactive.
`Cc1nc2c(C)cccc2c2c1CCN2c1ccccc1F` gave KLK7 zymogen act 157, proCasp3 act inactive, procasp7 counter inactive, KLK7 act conf 61 and EDANS interfere 69.

High-throughput results from PubChem.
